Assay [1] can be described thus: Her2 expression decrease, cell viability multiplex – SKBR3 breast tumor cells, AlphaScreen, ATP viability, primary screen (AID 461).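 As to Her2 level: lower value means less Her2 protein in the cells.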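 As to viability: percent of carrier control wells set as 100% viability.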 As to conditions: SKBR3 Her2 protein level, 18-24 h, measured here: SKBR3 viability, ATP luminescence, at 10 µM. (In general: Alpha assays give light when donor and acceptor beads are brought close together.)
The target of assay [2] is Receptor tyrosine-protein kinase erbB-2 (Homo sapiens) (UniProt P04626). The assay is described as above. As to conditions: 18-24 h, at 10 µM, stronger effect = lower value.
Assay [3] in a line: reduced viability of SK-BR-3 breast cancer cells – cell-based, 24 h, human, pilot screen (AID 572;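 active = viability at or below 10% of carrier control in both of two separate runs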;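 also: compound exposure lasted between 18 and 24 h rather than exactly 24 h; 100% = carrier-treated control wells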). As to conditions: SK-BR-3 viability, CellTiter-Glo luminescence, at 10 µM, stronger effect = lower value. A general note: Cellular ATP, detected with luciferase, serves as a proxy for viable cell number.
Assay [4] in a line: HUVEC growth inhibition – cell-based, human, primary screen (AID 575;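 active = viability at or below 30% in both replicate assays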;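 also: 100% = median of untreated cell wells with 0.1% DMSO on each plate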). The settings on record: HUVEC proliferation, CellTiter-Glo luminescence, 72 h; at 10 µM; stronger effect = lower value. In a few lines: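 Material: primary human umbilical vein endothelial cells / Schedule: 72 h exposure, 37 °C, 5% CO2, 30 min RT equilibration / Signal: ATP-based CellTiter-Glo luminescent read / Read-out basis: percent of median DMSO-control luminescence / Control set: 32 DMSO-only cell-control wells (high), 32 MePR drug-control wells (low) per plate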

The nature of assay [5]: H69AR cell proliferation blockers – human, duplicate replicates, primary screen (AID 580;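 active = viability at or under a set limit in both replicates, limit being median viability minus 3 SD, cut at about 48% in these data, passing the limit was not always enough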;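 also: 100% = mean luminescence of untreated wells and 0% = no signal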). As to conditions: H69AR lung tumor cells viability, ATP luminescence, 72 h; at 10 µM; stronger effect = lower value.
Assay [6] can be described thus: MRP1 drug-resistance reversers in H69AR cells – cell-based, doxorubicin co-treatment, pilot screen (AID 601;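 active = viability loss from added drug above about 55%, and viability with drug at most 40%, in both replicates, limit read from the data, passing the limit was not always enough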). The settings on record: CellTiter-Glo, 72 h, at 10 µM; for differential viability (reversal): stronger effect = higher value.
Assay [7] is described as follows: yeast transport mutant growth inhibition pilot in 384-well plates, post-Golgi transport modulator project (AID 636; in the data active = inhibition above about 31%). As to conditions: absorbance 615 nm, about 18 h, stronger effect = higher value.
The nature of assay [8]: growth suppression of yeast trafficking mutant, preliminary HTS, modulators of trafficking downstream of Golgi apparatus project, 1536-format plate, OD 615 nm (AID 637; in the data active = inhibition above about 30%). As to conditions: yeast transport mutant growth, absorbance 615 nm, 18 h; stronger effect = higher value.
[9] abbreviates: H69AR cells + 2 uM doxorubicin, measured here: viability with 2 uM doxorubicin, stronger effect = lower value.
Where [10] appears, read: H69AR cells, compound alone cytotoxicity.

Active and inactive are the calls of the source.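 The calls were made as follows, unless noted: active = Her2 level under about 52% in both replicate screens, with viability over 70% of control (limit read from the data); inconclusive = Her2 under the limit in one screen only, or viability under 70%; inactive = Her2 level above the set limit.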

Chain of Receptor tyrosine-protein kinase erbB-2 (Homo sapiens) (P04626 whole entry, looked up): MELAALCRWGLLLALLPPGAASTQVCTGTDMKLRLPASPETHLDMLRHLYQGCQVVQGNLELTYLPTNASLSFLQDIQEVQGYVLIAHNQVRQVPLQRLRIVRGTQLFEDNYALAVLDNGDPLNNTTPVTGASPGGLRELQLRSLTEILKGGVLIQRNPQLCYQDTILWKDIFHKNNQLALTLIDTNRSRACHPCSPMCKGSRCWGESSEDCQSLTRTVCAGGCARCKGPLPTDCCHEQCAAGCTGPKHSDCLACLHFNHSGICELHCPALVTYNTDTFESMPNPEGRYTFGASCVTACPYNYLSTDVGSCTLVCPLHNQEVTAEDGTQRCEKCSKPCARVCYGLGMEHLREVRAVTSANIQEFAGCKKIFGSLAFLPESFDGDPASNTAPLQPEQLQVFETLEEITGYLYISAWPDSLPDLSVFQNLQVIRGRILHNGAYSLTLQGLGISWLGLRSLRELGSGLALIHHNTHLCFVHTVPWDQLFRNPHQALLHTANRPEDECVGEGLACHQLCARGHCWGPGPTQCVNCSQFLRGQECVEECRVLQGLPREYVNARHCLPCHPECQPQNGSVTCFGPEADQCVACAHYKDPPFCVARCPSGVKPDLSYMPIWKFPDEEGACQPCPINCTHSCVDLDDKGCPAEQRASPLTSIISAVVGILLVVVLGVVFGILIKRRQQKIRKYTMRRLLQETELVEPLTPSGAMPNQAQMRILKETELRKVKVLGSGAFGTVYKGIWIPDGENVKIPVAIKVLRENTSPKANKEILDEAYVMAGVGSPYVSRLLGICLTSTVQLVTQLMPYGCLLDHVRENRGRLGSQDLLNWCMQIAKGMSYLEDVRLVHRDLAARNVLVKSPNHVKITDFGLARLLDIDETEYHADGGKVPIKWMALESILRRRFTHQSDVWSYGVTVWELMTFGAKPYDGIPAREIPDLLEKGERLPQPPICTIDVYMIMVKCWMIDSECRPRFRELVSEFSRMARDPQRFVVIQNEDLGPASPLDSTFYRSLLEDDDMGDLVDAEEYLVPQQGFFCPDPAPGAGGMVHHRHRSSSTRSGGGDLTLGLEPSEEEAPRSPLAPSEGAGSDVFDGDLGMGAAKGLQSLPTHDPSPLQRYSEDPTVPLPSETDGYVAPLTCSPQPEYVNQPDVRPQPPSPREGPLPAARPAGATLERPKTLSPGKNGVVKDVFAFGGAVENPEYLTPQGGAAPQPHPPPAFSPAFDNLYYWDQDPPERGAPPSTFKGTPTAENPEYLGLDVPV

In the case of `COc1ccc(N2CCN(CCCNC(=O)C3CCCN(S(=O)(=O)c4cnc[nH]4)C3)CC2)cc1` (stereo not given), the viability is 95.5% in assay [1]; 95.5% (inactive) in assay [3]; 93.4% (inactive) in assay [4]; 103% (inactive) in assay [5]; 89% in assay [6] (setting [9]); 103% in assay [6] (setting [10]). Also, the Her2 level in assay [2] was 102% (inactive). Further, the differential viability (reversal) in assay [6] (H69AR cells + 2 uM doxorubicin) was 14% (inactive). For the same compound, the inhibition in assay [7] was -4% (inactive); in assay [8], -4.26% (inactive).
As for `CCSc1ccccc1C(=O)Nc1cccc(OC)c1`, the viability is 110% in assay [1]; 110% (inactive) in assay [3]; 115% (inactive) in assay [4]; 98.4% (inactive) in assay [5]; 86.6% in assay [6] (setting [9]); 98.4% in assay [6] (setting [10]). For the same compound, the Her2 level in assay [2] was 97% (inactive). In addition, the differential viability (reversal) in assay [6] (H69AR cells + 2 uM doxorubicin) is 11.7% (inactive). In addition, the inhibition in assay [7] is -8.49% (inactive); in assay [8] it was -3.33% (inactive).
In the case of `CCCCCCNC(=O)Cc1c(O)c2ccccc2[nH]c1=O`, the viability is 105% in assay [1]; 105% (inactive) in assay [3]; 114% (inactive) in assay [4]; 94.9% (inactive) in assay [5]; 80.2% in assay [6] (setting [9]); 94.9% in assay [6] (setting [10]). The Her2 level in assay [2] was 90.5% (inactive). Further, in assay [6] (H69AR cells + 2 uM doxorubicin), the differential viability (reversal) was 14.7% (inactive). Moreover, the figures for the inhibition in assay [7] and in assay [8] were -5.27% (inactive) and 7.67% (inactive), respectively.
With `CCOC(=O)C(NC(=O)c1ccc(OC)cc1)(N1CCOCC1)C(F)(F)F` (stereo not given), the viability was 112% in assay [1]; 112% (inactive) in assay [3]; 115% (inactive) in assay [4]; 100% (inactive) in assay [5]; 102% in assay [6] (setting [9]); 100% in assay [6] (setting [10]). The Her2 level in assay [2] was 95.5% (inactive). In addition, the differential viability (reversal) in assay [6] (H69AR cells + 2 uM doxorubicin) was -2.41% (inactive). For the same compound, the inhibition in assay [7] was -4.81% (inactive); in assay [8] it was 0.32% (inactive).
Regarding `CC(NC(=O)CSc1n[nH]c(=O)n1C1CC1)C12CC3CC(CC(C3)C1)C2` (stereo not given), the viability is 91.5% in assay [1]; 91.5% (inactive) in assay [3]; 91.6% (inactive) in assay [4]; 99.8% (inactive) in assay [5]; 93.6% in assay [6] (setting [9]); 99.8% in assay [6] (setting [10]). In addition, the Her2 level in assay [2] was 106% (inactive). Also, the differential viability (reversal) in assay [6] (H69AR cells + 2 uM doxorubicin) was 6.17% (inactive). Moreover, the inhibition is -4% (inactive) in assay [7] and -5.41% (inactive) in assay [8].
Regarding `CCc1ccccc1NC(=O)C(C#N)Cc1cccnc1` (stereo not given), the viability was 90% in assay [1]; 90% (inactive) in assay [3]; 97.4% (inactive) in assay [4]; 94.6% (inactive) in assay [5]; 96.3% in assay [6] (setting [9]); 94.6% in assay [6] (setting [10]). The Her2 level in assay [2] is 88.5% (inactive). For the same compound, the differential viability (reversal) in assay [6] (H69AR cells + 2 uM doxorubicin) is -1.77% (inactive). For the same compound, the inhibition in assay [7] is -2.57% (inactive); in assay [8], -0.49% (inactive).
Take `CC(C)(C)c1cc(C(=S)N2CCN(CCO)CC2)cc(C(C)(C)C)c1O`: the viability was 123% in assay [1]; 123% (inactive) in assay [3]; 94.7% (inactive) in assay [4]; 96.2% (inactive) in assay [5]; 78.8% in assay [6] (setting [9]); 96.2% in assay [6] (setting [10]). For the same compound, in assay [2], the Her2 level was 86% (inactive). In addition, the differential viability (reversal) in assay [6] (H69AR cells + 2 uM doxorubicin) is 17.4% (inactive). In addition, the values for the inhibition in assay [7] and in assay [8] were -6.13% (inactive) and 2.42% (inactive), respectively.
In the case of `CCN(CC)c1ccc(NC(=O)c2[nH]c(C)c(C(C)=O)c2C)c(C)c1`, the viability was 92.5% in assay [1]; 92.5% (inactive) in assay [3]; 93.1% (inactive) in assay [4]; 74.8% (inactive) in assay [5]; 75.9% in assay [6] (setting [9]); 74.8% in assay [6] (setting [10]). Also, the Her2 level in assay [2] is 91% (inactive). In addition, the differential viability (reversal) in assay [6] (H69AR cells + 2 uM doxorubicin) was -1.04% (inactive). The figures for the inhibition in assay [7] and in assay [8] were -0.39% (inactive) and -8.06% (inactive), respectively.
Take `COc1ccc(-n2ncc3c(NCc4ccccn4)ncnc32)cc1`: the viability is 98.5% in assay [1]; 98.5% (inactive) in assay [3]; 102% (inactive) in assay [4]; 90.5% (inactive) in assay [5]; 87% in assay [6] (setting [9]); 90.5% in assay [6] (setting [10]). In addition, in assay [2], the Her2 level was 97.5% (inactive). Moreover, the differential viability (reversal) in assay [6] (H69AR cells + 2 uM doxorubicin) was 3.51% (inactive). For the same compound, the results for the inhibition in assay [7] and in assay [8] were -1.97% (inactive) and 4.19% (inactive), respectively.
Take `CCOc1ccccc1C1NC(=O)NC(C)=C1C(=O)OC1CCCC1C` (stereo not given): the viability in assay [1] was 94.5%; in assay [3], 94.5% (inactive); in assay [4], 82.5% (inactive); in assay [5] it was 78.1% (inactive); in assay [6] (setting [9]) it was 75.8%; in assay [6] (setting [10]) it was 78.1%. Moreover, in assay [2], the Her2 level was 69% (inactive). In addition, the differential viability (reversal) in assay [6] (H69AR cells + 2 uM doxorubicin) is 2.33% (inactive). In addition, the figures for the inhibition in assay [7] and in assay [8] were -1.73% (inactive) and 0.81% (inactive), respectively.
As to `COc1ccc(-c2cc(C(F)(F)F)nc(SCC(=O)NCc3ccco3)n2)cc1OC`, the viability was 96.5% in assay [1]; 96.5% (inactive) in assay [3]; 68.1% (inactive) in assay [4]; 55.2% (inactive) in assay [5]; 80.9% in assay [6] (setting [9]); 55.2% in assay [6] (setting [10]). The Her2 level in assay [2] is 84% (inactive). In assay [6] (H69AR cells + 2 uM doxorubicin), the differential viability (reversal) was -25.6% (inactive). Besides, the inhibition in assay [7] was -0.66% (inactive); in assay [8] it was -0.32% (inactive).
For `CCOC(=O)c1ccccc1NC(=O)CSc1nnc(COc2ccccc2C)n1C`, the viability is 63% in assay [1]; 63% (inactive) in assay [3]; 82.6% (inactive) in assay [4]; 78.7% (inactive) in assay [5]; 73% in assay [6] (setting [9]); 78.7% in assay [6] (setting [10]). In addition, in assay [2], the Her2 level was 89% (inactive). Moreover, the differential viability (reversal) in assay [6] (H69AR cells + 2 uM doxorubicin) was 5.67% (inactive). Also, the inhibition is -3.08% (inactive) in assay [7] and -9.17% (inactive) in assay [8].
For the compound `O=C(C1CC1)N(Cc1ccco1)c1nc(-c2ccccc2)cs1`, the viability in assay [1] is 96.5%; in assay [3], 96.5% (inactive); in assay [4] it was 81.4% (inactive); in assay [5] it was 86.4% (inactive); in assay [6] (setting [9]) it was 84.7%; in assay [6] (setting [10]) it was 86.4%. The Her2 level in assay [2] is 108% (inactive). Besides, in assay [6] (H69AR cells + 2 uM doxorubicin), the differential viability (reversal) is 1.75% (inactive). For the same compound, the inhibition is -5.6% (inactive) in assay [7] and -8.36% (inactive) in assay [8].
On to `CCOC(=O)c1c(NC(=O)c2cccs2)sc(C)c1C`, for which the viability in assay [1] was 77%; in assay [3], 77% (inactive); in assay [4], 67.8% (inactive); in assay [5], 86.2% (inactive); in assay [6] (setting [9]), 83.6%; in assay [6] (setting [10]), 86.2%. Also, the Her2 level in assay [2] was 83.5% (inactive). Moreover, in assay [6] (H69AR cells + 2 uM doxorubicin), the differential viability (reversal) is 2.64% (inactive). In addition, the inhibition in assay [7] is -5.33% (inactive); in assay [8] it was -0.16% (inactive).
Turning to `Cc1cc(NC(=O)Cn2cnc3c2c(=O)n(C)c(=O)n3C)n(-c2ccccc2)n1`, the viability in assay [1] was 116%; in assay [3], 116% (inactive); in assay [4], 117% (inactive); in assay [5], 108% (inactive); in assay [6] (setting [9]) it was 99.3%; in assay [6] (setting [10]) it was 108%. Moreover, in assay [2], the Her2 level is 93% (inactive). The differential viability (reversal) in assay [6] (H69AR cells + 2 uM doxorubicin) was 8.22% (inactive). Moreover, the figures for the inhibition in assay [7] and in assay [8] were -7.97% (inactive) and 0.83% (inactive), respectively.
Regarding `CCN1CCN(c2ncc(C(=O)N3CCN(c4ccccc4OC)CC3)c3ccccc23)CC1`, the viability in assay [1] is 81%; in assay [3], 81% (inactive); in assay [4] it was 98.8% (inactive); in assay [5] it was 101% (inactive); in assay [6] (setting [9]), 86.7%; in assay [6] (setting [10]), 101%. For the same compound, the Her2 level in assay [2] is 87.5% (inactive). Also, the differential viability (reversal) in assay [6] (H69AR cells + 2 uM doxorubicin) was 14.7% (inactive). The inhibition in assay [7] is -5.68% (inactive); in assay [8], -1.8% (inactive).

By viability is commonly meant a read-out of living cells in per cent, often relative to untreated cells. For orientation: inhibition means the relative decrease from the control value, in per cent.

The record behind these values is PubChem BioAssay.
